# Measured values as given in paper PMC12217349 (Scientific Reports, 2025).
# Key:
# [1] = test system: bone marrow collagen fibrosis; conditions: myelofibrosis patients treated for 9 months; cited from earlier work
# [2] = test system: myocardial infarction (MI) mouse model; assay: Myocardial infarction; assay type: in vivo, Male C57BL/6J mice; conditions: MI mice; daily oral gavage 28 days; SNT-5382 14 mg/kg, losartan 15 mg/kg
# Outline: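 Male C57BL/6J mice, 10–11 weeks, were anaesthetised with ketamine 100 mg/kg and xylazine 10 mg/kg under ventilation. The left coronary artery was permanently ligated; shams had no occlusion. Mice with fractional shortening of 10–40% at 24 h were included. Daily oral gavage for 4 weeks: test compound 14 mg/kg (free base), losartan 15 mg/kg or water vehicle; blinded.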
# LOXL2 = conditions: cited from earlier work
molecule,measurement,setting,value
NCc1cc(Oc2cccc(C(=O)N3C[C@@H](O)[C@H](F)C3)c2)nc(C(F)(F)F)c1 [GB2064],patients with reduced bone marrow collagen fibrosis grade,[1],60%
"CCCCc1nc(Cl)c(CO)n1Cc1ccc(-c2ccccc2-c2nn[nH]n2)cc1 [losartan, Losartan]",hypertrophy: left ventricular end-systolic diameter (LVESD),[2],no significant effect
"simtuzumab: an allosteric LOXL2 selective antibody (antibody, chains of the INN, looked up, V domains shown) VH: QVQLVQSGAEVKKPGASVKVSCKASGYAFTYYLIEWVRQAPGQGLEWIGVINPGSGGTNYNEKFKGRATITADKSTSTAYMELSSLRSEDTAVYFCARNWMNFDYWGQGTTVTVSS VL: DIVMTQTPLSLSVTPGQPASISCRSSKSLLHSNGNTYLYWFLQKPGQSPQFLIYRMSNLASGVPDRFSGSGSGTDFTLKISRVEAEDVGVYYCMQHLEYPYTFGGGTKVEIK",inhibition of LOXL2 enzymatic activity,LOXL2,did not inhibit the enzymatic activity of LOXL2
